Source: PMC4254850 (Clinical cancer research : an official journal of the …, 2014)
“Also recorded” adds a separate entry of the source.

Columns and labels:
[1] = Phase I dose escalation: MTD, DLTs and toxicities; type: in vivo, human
Summary of the method: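 Open-label, four-centre, 3+3 escalation in metastatic solid-tumour patients. Test compound taken orally from 2 mg, QD (2–96 mg) then BID (48–72 mg), in continuous 4-week cycles after a single-dose run-in with 5–7 day washout. Toxicities graded by CTCAE v4.03. DLTs assessed over run-in plus first cycle. MTD: highest level with ≤1 of 6 patients showing DLT. Descriptive statistics.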

[2] = system: mammalian target of rapamycin (mTOR); conditions: cited from earlier work
[3] = system: human cancer cell lines with alterations in the PI3K pathway; conditions: in vitro; cited from earlier work
[4] = system: human tumor xenograft models with PIK3CA mutations; conditions: in vivo; cited from earlier work

## CS(=O)(=O)N1CCc2c(-c3cnc(N)nc3)nc(N3CCOCC3)nc21 [CH5132799]
[1]; 2 mg QD (n=3), grade 1-2
  Treatment-related dry skin, number of patients: 1
  Treatment-related fatigue, number of patients: 2
  Treatment-related nausea, number of patients: 1
[1]; 4 mg QD (n=3), grade 1-2
  Treatment-related nausea, number of patients: 1
  Treatment-related rash, number of patients: 1
[1]; 8 mg QD (n=3), grade 1-2
  Treatment-related fatigue, number of patients: 1
  Treatment-related rash, number of patients: 1
  Treatment-related stomatitis, number of patients: 1
[1]; 8 mg QD (n=3), grade 3-4
  Treatment-related anemia, number of patients: 1
[1]; 16 mg QD (n=3), grade 1-2
  Treatment-related decreased appetite, number of patients: 1
  Treatment-related fatigue, number of patients: 1
  Treatment-related nausea, number of patients: 2
[1]; 32 mg QD (n=4), grade 1-2
  Treatment-related decreased appetite, number of patients: 2
  Treatment-related fatigue, number of patients: 1
  Treatment-related nausea, number of patients: 1
[1]; 48 mg BID
  Patients with DLT (grade 3 LFT/transaminase elevation): one of seven
[1]; 48 mg BID (n=7), grade 1-2
  Treatment-related abdominal pain, number of patients: 1
  Treatment-related diarrhea, number of patients: 4
  Treatment-related dry skin, number of patients: 2
  Treatment-related fatigue, number of patients: 1
  Treatment-related rash, number of patients: 1
  Treatment-related stomatitis, number of patients: 3
[1]; 48 mg BID (n=7), grade 3-4
  Treatment-related anemia, number of patients: 1
  Treatment-related hyperglycemia, number of patients: 1
[1]; 48 mg BID cohort
  Grade ≥3 gastrointestinal AEs: No grade ≥3 gastrointestinal AEs
[1]; 56 mg BID
  Patients with DLTs: Two of five
[1]; 56 mg BID (n=5), grade 1-2
  Treatment-related abdominal pain, number of patients: 1
  Treatment-related anemia, number of patients: 1
  Treatment-related decreased appetite, number of patients: 2
  Treatment-related diarrhea, number of patients: 2
  Treatment-related fatigue, number of patients: 3
  Treatment-related nausea, number of patients: 3
  Treatment-related rash, number of patients: 3
  Treatment-related stomatitis, number of patients: 4
  Treatment-related vomiting, number of patients: 3
[1]; 56 mg BID (n=5), grade 3-4
  Treatment-related diarrhea, number of patients: 2
  Treatment-related hyperglycemia, number of patients: 2
  Treatment-related stomatitis, number of patients: 1
[1]; 56 mg QD (n=3), grade 1-2
  Treatment-related abdominal pain, number of patients: 1
  Treatment-related diarrhea, number of patients: 2
  Treatment-related dry skin, number of patients: 1
  Treatment-related nausea, number of patients: 1
  Treatment-related rash, number of patients: 1
[1]; 72 mg BID
  Patients with DLTs: two of three
[1]; 72 mg BID (n=3), grade 1-2
  Treatment-related anemia, number of patients: 1
  Treatment-related decreased appetite, number of patients: 2
  Treatment-related diarrhea, number of patients: 2
  Treatment-related fatigue, number of patients: 1
  Treatment-related nausea, number of patients: 1
  Treatment-related stomatitis, number of patients: 1
  Treatment-related vomiting, number of patients: 1
[1]; 72 mg BID (n=3), grade 3-4
  Treatment-related abdominal pain, number of patients: 1
  Treatment-related fatigue, number of patients: 1
  Treatment-related hyperglycemia, number of patients: 1
[1]; 96 mg QD (n=4), grade 1-2
  Treatment-related anemia, number of patients: 1
  Treatment-related decreased appetite, number of patients: 1
  Treatment-related diarrhea, number of patients: 3
  Treatment-related dry skin, number of patients: 2
  Treatment-related fatigue, number of patients: 1
  Treatment-related nausea, number of patients: 2
  Treatment-related rash, number of patients: 2
  Treatment-related stomatitis, number of patients: 2
  Treatment-related vomiting, number of patients: 2
[1]; 96 mg QD (n=4), grade 3-4
  Treatment-related diarrhea, number of patients: 2
[1]; BID dosing schedule
  Patients with Grade ≥3 hyperglycemia: Five
[1]; BID schedule, oral, 28-day cycles, patients with solid tumors
  Maximum tolerated dose (MTD): 48 mg
[1]; BID, oral
  Recommended phase 2 dose (RP2D): 48 mg
[1]; Cohort 7b, 48 mg BID, N=7, Cycle 1 Day 8
  DLT: grade 3 elevated LFT at Cycle 1 Day 8
[1]; Cohort 8, 72 mg BID, N=3, Cycle 1
  DLT: grade 3 cerebral encephalopathy; also recorded: grade 3 Fatigue
[1]; Cohort 9, 56 mg BID, N=5
  DLT: grade 3 Diarrhea and stomatitis
[1]; QD schedule
  DLTs: No DLTs
[1]; QD schedule, 2-96 mg, oral
  Maximum tolerated dose (MTD): not reached at 96 mg
[1]; all DLTs
  Reversibility of DLTs: reversible
[1]; all dose levels
  Grade 4 diarrhea: no grade 4 diarrhea reported
  Patients with grade 3 diarrhea: Four
[1]; all dose levels, Total (n=38)
  Treatment-related abdominal pain, number (%) of patients: 4 (11%)
  Treatment-related anemia, number (%) of patients: 5 (13%)
  Treatment-related decreased appetite, number (%) of patients: 8 (21%)
  Treatment-related diarrhea, number (%) of patients: 13 (34%)
  Treatment-related dry skin, number (%) of patients: 6 (16%)
  Treatment-related fatigue, number (%) of patients: 11 (29%)
  Treatment-related hyperglycemia, number (%) of patients: 5 (13%)
  Treatment-related nausea, number (%) of patients: 12 (32%)
  Treatment-related rash, number (%) of patients: 9 (24%)
  Treatment-related stomatitis, number (%) of patients: 11 (29%)
  Treatment-related vomiting, number (%) of patients: 6 (16%)
[1]; all evaluable patients, run-in period and first cycle
  Patients with DLTs: five of 38
[1]; all patients
  Diabetic ketoacidosis: No episodes of diabetic ketoacidosis
  Drug-related deaths: No drug-related deaths
  Grade of most drug-related adverse events: grade 1/2
  Patients with drug-related diarrhea: 34%
  Patients with drug-related nausea: 32%
  Patients with fatigue (most common AEs): 29%
  Patients with nausea (most common AEs): 32%
  Patients with rash (most common AEs): 24%
[2]
  Inhibitory activity against mTOR: no inhibitory activity
[3]
  Antiproliferative effect: strong antiproliferative effect
[4]
  Antitumor activity: significant antitumor activity
